Source: article PMC5593424 (Bioorganic & medicinal chemistry letters, 2017)

Key:
eIF4A [1] = target: T1, eIF4A (Homo sapiens, UniProt P60842); experiment: malachite green eIF4A ATPase assay; format: biochemical; settings: for inhibition of eIF4A ATPase activity (IC50): 8-point dose-response, 500 nM eIF4A, 250 µM ATP
eIF4A [2] = target: T1, eIF4A; experiment: fluorescence-dequenching eIF4A helicase assay; format: biochemical; settings: 100 µM compound, relative to DMSO control, eIF4B and ATP
Outline: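 RNA unwinding assay: a fluorescently labelled RNA strand is annealed to a template beside a black-hole quencher. Adding eIF4A, eIF4B and ATP releases the strand and dequenches the fluorophore. A large excess of blank template prevents reannealing. Test compounds used at 100 μM.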

A549 lung cancer cells = experiment: MTT cytotoxicity, A549; format: cell-based; settings: 8-point dose response
Outline: (§1)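 Cells exposed to an 8-point dose-response of test compound; viability read by MTT. Percent survival plotted against compound concentration on semi-log axes, and LD50 taken from that curve.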

[3] = system: MDA-MA-468 breast cancer cells; experiment: MTT cytotoxicity, MDA-MA-468; format: cell-based; settings: MDA-MA-468, MTT, 8-point dose response
Outline: as §1

[4] = cited from earlier work
DDX39A = DDX39A (Homo sapiens, UniProt O00148); experiment: ATPase dose-response against DDX39A; format: biochemical; settings: 8-point dose-response
Sequence of DDX39A (O00148 whole entry, species assumed): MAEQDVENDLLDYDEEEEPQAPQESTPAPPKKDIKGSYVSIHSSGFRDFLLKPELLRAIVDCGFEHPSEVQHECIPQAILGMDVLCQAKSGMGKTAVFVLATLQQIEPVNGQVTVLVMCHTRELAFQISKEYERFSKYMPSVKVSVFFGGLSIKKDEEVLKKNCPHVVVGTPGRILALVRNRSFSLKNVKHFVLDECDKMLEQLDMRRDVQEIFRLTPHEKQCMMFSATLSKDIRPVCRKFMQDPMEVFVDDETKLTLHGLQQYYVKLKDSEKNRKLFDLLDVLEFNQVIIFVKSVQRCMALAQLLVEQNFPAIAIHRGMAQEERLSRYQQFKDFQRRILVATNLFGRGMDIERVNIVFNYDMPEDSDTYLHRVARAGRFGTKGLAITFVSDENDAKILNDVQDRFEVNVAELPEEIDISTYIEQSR

NCI-60 panel = settings: cited from earlier work

T1 sequence (P60842 whole entry): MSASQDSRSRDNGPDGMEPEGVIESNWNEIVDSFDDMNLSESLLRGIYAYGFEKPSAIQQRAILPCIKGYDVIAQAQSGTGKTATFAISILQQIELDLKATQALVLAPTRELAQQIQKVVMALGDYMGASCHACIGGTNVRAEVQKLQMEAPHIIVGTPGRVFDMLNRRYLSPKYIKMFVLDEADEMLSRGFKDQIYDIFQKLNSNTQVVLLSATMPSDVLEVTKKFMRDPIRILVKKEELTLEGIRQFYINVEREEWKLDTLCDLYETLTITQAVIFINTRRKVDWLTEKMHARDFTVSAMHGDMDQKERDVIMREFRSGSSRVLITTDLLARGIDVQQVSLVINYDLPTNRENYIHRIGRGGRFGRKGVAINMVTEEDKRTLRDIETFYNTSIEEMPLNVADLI

| Structure (SMILES) | Ki (eIF4A [1]) [µM] | inhibition of eIF4A ATPase activity (IC50) (eIF4A [1]) | inhibition of eIF4A helicase activity (eIF4A [2]) | LD50 (A549 lung cancer cells) [µM] | LD50 [3] [µM] | antibiotic activity [4] | inhibition of DDX39A (DDX39A) | activity against the NCI-60 panel (NCI-60 panel) |
| --- | --- | --- | --- | --- | --- | --- | --- | --- |
| C=C1CC[C@@](C)(c2cc(Br)c(C)cc2O)[C@H]1C [Compound 2, allolaurinterol] | 3.86 | single-digit | near complete inhibition | 41.4 | 31.7 | antibiotic activity |  |  |
| CC(C)=C[C@@H]1C[C@H](C)c2c(O)cc(C)c3c2C1=C(C)C(=O)C3=O [Compound 1, elisabatin A] |  | single-digit |  | 40.2 | 35.2 |  | modest inhibition | only modest activity |
| C[C@H]1C[C@@]2(O[C@H]3C[C@H]4[C@@H]5CC[C@H]6C[C@H](O)CC[C@]6(C)[C@H]5[C@@H](O)C[C@]4(C)[C@H]3[C@@]2(C)O)OC1(C)C [Compound 3, hippuristanol, reference compound] |  |  | near complete inhibition |  |  |  |  |  |
